Columns and labels:
[1] = molecular target: TgACTI (T. gondii actin) (Toxoplasma gondii, UniProt P53476); assay: Ninety-degree light scattering of TgACTI polymerization; assay type: biochemical; conditions: 5 μM TgACTI in F-buffer, compounds at 0.25, 1 or 2 μM, 9000 s
In short: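 Baculovirus-expressed N-His TgACTI was Ni-NTA purified, dialysed into G buffer (pH 8.0, 0.2 mM ATP) and spun at 100000g to remove aggregates. It was held at 5 μM in G buffer at 21 °C, with ex/em 310 nm. After a steady baseline, 10× F buffer (500 mM KCl, 20 mM MgCl2, 10 mM ATP) went in at 1/10 volume with compound or DMSO control. Scatter counted for 9000 s.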

[2] = tested on: human cells; conditions: read-out: EC50, growth inhibition of human cells; cited from earlier work
[3] = tested on: T. gondii; assay: Inhibition of T. gondii proliferation; assay type: cell-based, Toxoplasma gondii; conditions: T. gondii growth on HFF monolayers
In short: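 β-gal-expressing parasites preincubated 30 min with compound dilutions in DMEM/10% FBS/gentamicin with 0.2% DMSO, then seeded at 500/well onto confluent HFF. Compound kept continuously or washed out after 2 or 48 h. After 72 h at 37 °C, 5% CO2, cells lysed and given chlorophenol red-β-D-galactopyranoside substrate. A570 normalised to untreated. EC50 from variable-slope log(inhibitor)–response fits, three experiments (n = 4 replicates).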

TgACTI (T. gondii actin), sequence (P53476 whole entry): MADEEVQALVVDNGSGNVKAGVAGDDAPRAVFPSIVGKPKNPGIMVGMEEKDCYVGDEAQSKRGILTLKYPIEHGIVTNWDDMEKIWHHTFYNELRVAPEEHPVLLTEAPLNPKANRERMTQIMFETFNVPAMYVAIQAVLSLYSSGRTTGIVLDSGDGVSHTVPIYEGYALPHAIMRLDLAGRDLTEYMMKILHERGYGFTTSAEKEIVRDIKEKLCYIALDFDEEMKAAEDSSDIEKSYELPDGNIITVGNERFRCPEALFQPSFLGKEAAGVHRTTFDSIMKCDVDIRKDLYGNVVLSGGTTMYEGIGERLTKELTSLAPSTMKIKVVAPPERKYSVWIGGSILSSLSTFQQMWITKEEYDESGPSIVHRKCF

| Structure (SMILES) | TgACTI polymerization (light scattering) [1] | EC50 [2] | activity against the parasite (in words) [3] |
| --- | --- | --- | --- |
| CO[C@@H]1C(=O)O[C@H](C)[C@H](C)/C=C(\C)C[C@H](C)C(=O)N[C@@H](C)C(=O)N(C)[C@H](Cc2c[nH]c3ccccc23)C(=O)N[C@H]1c1ccccc1 [2a, synthetic chondramide A] | promote actin polymerization |  |  |
| CO[C@@H]1C(=O)O[C@H](C)[C@H](C)/C=C(\C)C[C@H](C)C(=O)N[C@@H](C)C(=O)N(C)[C@H](Cc2c[nH]c3ccccc23)C(=O)N[C@H]1c1ccc(C(N)=O)cc1 [2k] |  | ~1400 nM | eliminated activity against the parasite |
| C/C1=C\[C@H](C)C[C@H](C)OC(=O)C[C@H](c2ccc(O)cc2)NC(=O)[C@@H](Cc2c(Br)[nH]c3ccccc23)N(C)C(=O)[C@H](C)NC(=O)[C@@H](C)C1 [compound 1, Jasplakinolide, reference compound] | promote actin polymerization |  |  |
| CO[C@@H]1C(=O)O[C@H](C)[C@H](C)/C=C(\C)C[C@H](C)C(=O)N[C@@H](C)C(=O)N(C)[C@H](Cc2c[nH]c3ccccc23)C(=O)N[C@H]1c1ccc(O)cc1 [compound 2, chondramide A] | promote actin polymerization |  |  |
